Data set [1] in a line: Ratio of AUC (0 to tlast) in brain to plasma of rat at 10 mg/kg. In kind it is ADME, organism-based. Set-up: dose 10 mg/kg. To be noted: brain and plasma.
Data set [2] is described as follows: Ratio of drug level in kidney to plasma of LRRK2 G2019S transgenic mouse kidney at 30 to 300 mg/kg/day. The following applies: kidney and plasma.
The nature of data set [3]: AUC (0 to 24 hrs) in mouse at 300 mg/kg/day, po for 14 days. It counts as ADME, organism-based. The following applies: plasma. Set-up: time < 24 hr, dose 300 mg/kg/day, route oral. Summed up:
(§1)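 Mice were dosed orally at 0, 30 and 300 mg/kg/day for 14 days, 5 males per dose group, in a PK/PD study.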

Data set [4] is described as follows: Cmax in mouse at 300 mg/kg/day, po for 14 days. In kind it is ADME, organism-based. Set-up: dose 300 mg/kg/day, route oral. The following applies: in vivo. In a few lines: as §1
Data set [5] can be described thus: Cmax in mouse at 30 mg/kg/day, po for 14 days. The arrangement: dose 30 mg/kg/day, route oral. The following applies: in vivo. It counts as ADME, organism-based. In a few lines:
as §1

Data set [6] can be described thus: AUC (0 to 24 hrs) in mouse at 30 mg/kg/day, po for 14 days. It counts as ADME, organism-based. The arrangement: dose 30 mg/kg/day, time < 24 hr, route oral. The following applies: plasma. Summed up:
as §1

Broadly, the Kp is the ratio of the level in a tissue or fluid to that in plasma or blood. By AUC is commonly meant the area under the concentration-time curve, a measure of exposure. A lower AUC goes with less exposure. As usually defined, the Cmax is the maximum level reached in the sampled fluid or tissue.

With `COc1ccc(OC)c(Sc2ccc3nnc(-c4cnn(C)c4)n3n2)c1`, the results for the Kp in data set [1] and in data set [2] were 0.14 and 2, respectively. Further, the exposure (AUC) at 24 h is 20900 ng·h/mL in data set [3] and 350 ng·h/mL in data set [6]. The peak concentration (Cmax) came to 12900 ng/mL in data set [4] and 200 ng/mL in data set [5].

The values above are taken from ChEMBL document CHEMBL3352207, “Kinase domain inhibition of leucine rich repeat kinase 2 (LRRK2) using a [1,2,4]triazolo[4,3-b]pyridazine scaffold” (Bioorg Med Chem Lett, 2014).
